Experimental data from ChEMBL document CHEMBL4007417, “Target Elucidation by Cocrystal Structures of NADH-Ubiquinone Oxidoreductase of Plasmodium falciparum (PfNDH2) with Small Molecule To Eliminate Drug-Resistant Malaria” (J Med Chem, 2017).
Calls of active or inactive are those of the source. The rule behind the calls is not given here.

Key:
Plasmodium yoelii [1] = experiment: Antimalarial activity against Plasmodium yoelii YM infected in BALB/c mouse assessed as mouse survival at 30 mg/kg, sc administered BID for 4 days starting at 96 hrs post infection, 8 hrs apart by Giemsa-staining based microscopic analysis; type: functional
In short: (§1)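 Mice inoculated with 1×106 P. yoelii parasites. Subcutaneous dosing for 4 days starting 96 h post infection, given once daily or twice daily 8 h apart. Parasitemia followed on Giemsa-stained blood smears. Survival recorded at 40 days post infection; groups of n=3. DMSO-only mice served as untreated controls.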

Plasmodium yoelii [2] = experiment: Antimalarial activity against Plasmodium yoelii YM infected in BALB/c mouse assessed as time duration for parasite cure at 90 mg/kg, sc administered BID for 4 days starting at 96 hrs post infection, 8 hrs apart by Giemsa-staining based microscopic analysis; type: functional
In short: (§2)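 P. yoelii-infected mice, n=3 per group. Subcutaneous injection twice daily, 8 h apart, for 4 days starting at 96 h post infection. Growth inhibition read from blood smears at 24 h post treatment. Cure time taken as the minimum period to cure all mice in the group. DMSO controls included.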

Plasmodium yoelii [3] = experiment: Antimalarial activity against Plasmodium yoelii YM infected in BALB/c mouse assessed as time duration for parasite cure at 10 mg/kg, sc administered BID for 4 days starting at 96 hrs post infection, 8 hrs apart by Giemsa-staining based microscopic analysis; type: functional; in short: as §2
Plasmodium yoelii [4] = experiment: Antimalarial activity against Plasmodium yoelii YM infected in BALB/c mouse assessed as parasite growth inhibition at 90 mg/kg, sc administered BID for 4 days starting at 96 hrs post infection, 8 hrs apart by Giemsa-staining based microscopic analysis; type: functional; conditions: read-out: GI; in short: as §2
Plasmodium yoelii [5] = experiment: Antimalarial activity against Plasmodium yoelii YM infected in BALB/c mouse assessed as mouse survival at 10 mg/kg, sc administered BID for 4 days starting at 96 hrs post infection, 8 hrs apart by Giemsa-staining based microscopic analysis; type: functional; in short: as §1
Plasmodium falciparum [6] = experiment: Antimalarial activity against […] asexual blood stage Plasmodium falciparum 3D7 after 72 hrs by SYBR green-based fluorometric analysis; type: functional; conditions: 3D7, 72 h
In short: (§3)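 Mid-ring-stage cultures (~6-10 h post-invasion) at 1% parasitemia and 2% hematocrit, in triplicate. Twofold serial dilutions from a top concentration of 100 nM. Incubated 72 h at 37 °C under 5% CO2/5% O2/90% N2. Lysis buffer containing 5×SYBR Green I added, 20 min in the dark, fluorescence read at ex 485/em 538 nm. EC50 derived.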

Plasmodium yoelii [7] = experiment: Antimalarial activity against Plasmodium yoelii YM infected in BALB/c mouse assessed as parasite growth inhibition at 10 mg/kg, sc administered BID for 4 days starting at 96 hrs post infection, 8 hrs apart by Giemsa-staining based microscopic analysis; type: functional; conditions: read-out: GI; in short: as §2
Plasmodium yoelii [8] = experiment: Antimalarial activity against Plasmodium yoelii YM infected in BALB/c mouse assessed as mouse survival at 90 mg/kg, sc administered BID for 4 days starting at 96 hrs post infection, 8 hrs apart by Giemsa-staining based microscopic analysis; type: functional; in short: as §1
Plasmodium yoelii [9] = experiment: Antimalarial activity against Plasmodium yoelii YM infected in BALB/c mouse assessed as parasite growth inhibition at 30 mg/kg, sc administered BID for 4 days starting at 96 hrs post infection, 8 hrs apart by Giemsa-staining based microscopic analysis; type: functional; conditions: read-out: GI; in short: as §2
Plasmodium yoelii [10] = experiment: Antimalarial activity against Plasmodium yoelii YM infected in BALB/c mouse assessed as parasite cure level at 10 to 90 mg/kg, ip administered on days 1 post infection by Giemsa-stained microscopic analysis; type: functional, organism-based
In short: (§4)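 Mice (groups of three) inoculated with 1×10^6 P. yoelii parasites. Single intraperitoneal dose of 10, 30 or 90 mg/kg given 24 h after inoculation. DMSO-only untreated group included. Outcome followed by blood-smear microscopy for cure, with survival scored at 40 days post infection.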

Plasmodium yoelii [11] = experiment: Antimalarial activity against Plasmodium yoelii YM infected in BALB/c mouse assessed as time duration for parasite cure at 30 mg/kg, sc administered BID for 4 days starting at 96 hrs post infection, 8 hrs apart by Giemsa-staining based microscopic analysis; type: functional; in short: as §2
Plasmodium falciparum [12] = experiment: Antimalarial activity against chloroquine/quinine-resistant asexual blood stage Plasmodium falciparum S35 after 72 hrs by SYBR green-based fluorometric analysis; type: functional; conditions: S35, 72 h; in short: as §3
Plasmodium yoelii [13] = experiment: Antimalarial activity against Plasmodium yoelii YM infected in BALB/c mouse assessed as mouse survival at 5 mg/kg, sc administered QD for 4 days starting at 2 hrs post infection by Giemsa-staining based microscopic analysis; type: functional
In short: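 Mice inoculated with 1×106 P. yoelii parasites, then dosed subcutaneously once daily for 4 days starting 2 h post infection. Parasitemia followed by microscopy of blood smears. Survival scored at 40 days post infection in groups of n=3 mice. DMSO-only controls.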

Plasmodium yoelii [14] = experiment: Antimalarial activity against Plasmodium yoelii YM infected in BALB/c mouse assessed as time duration for parasite cure at 30 mg/kg, sc administered QD for 4 days starting at 96 hrs post infection by Giemsa-staining based microscopic analysis; type: functional
In short: (§5)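 P. yoelii-infected mice, n=3 per group. Subcutaneous injection once daily for 4 days starting at 96 h post infection. Parasitemia followed on blood-smear microscopy, with inhibition measured at 24 h post treatment. Cure time taken as the minimum period to cure all mice; survival recorded at 40 days. DMSO controls included.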

Plasmodium yoelii [15] = experiment: Antimalarial activity against Plasmodium yoelii YM infected in BALB/c mouse assessed as parasite cure level at 10 mg/kg, ip administered on days 1 post infection by Giemsa-stained microscopic analysis; type: functional, organism-based; in short: as §4
Plasmodium falciparum [16] = experiment: Antimalarial activity against multi drug-resistant asexual blood stage Plasmodium falciparum D10 after 72 hrs by SYBR green-based fluorometric analysis; type: functional; conditions: D10, 72 h; in short: as §3
Plasmodium falciparum [17] = experiment: (§6) Antimalarial activity against quinine-resistant asexual blood stage Plasmodium falciparum 3D7 assessed as reduction in parasite recrudescence at 10 times EC50 for 72 hrs measured after 28 days post invasion by Giemsa staining-based light microscopic analysis; type: functional
In short: (§7)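 Parasite cultures exposed for 72 h to 10× EC50 of inhibitor. Drug then removed and cultures maintained for 28 days post treatment. Recrudescence monitored by microscopy.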

Plasmodium falciparum [18] = experiment: Antimalarial activity against multi drug-resistant asexual blood stage Plasmodium falciparum Fab9 after 72 hrs by SYBR green-based fluorometric analysis; type: functional; conditions: Fab9, 72 h; in short: as §3
Plasmodium yoelii [19] = experiment: Antimalarial activity against Plasmodium yoelii YM infected in BALB/c mouse assessed reduction in parasitemia at 30 mg/kg/day, sc for 4 days by Giemsa-staining based microscopic analysis; type: functional, organism-based; in short: as §5
Plasmodium yoelii [20] = experiment: Antimalarial activity against Plasmodium yoelii YM infected in BALB/c mouse assessed as parasite growth inhibition at 30 mg/kg, sc administered QD for 4 days starting at 96 hrs post infection by Giemsa-staining based microscopic analysis; type: functional; conditions: read-out: GI; in short: as §5
Plasmodium falciparum [21] = experiment: as §6, with “chloroquine/quinine/sulfadoxine-pyrimethamine/amodiaquine-resistant” for “quinine-resistant”, “Dd2” for “3D7”; type: functional; in short: as §7
Plasmodium falciparum [22] = experiment: Antimalarial activity against quinine-resistant asexual blood stage Plasmodium falciparum C2A after 72 hrs by SYBR green-based fluorometric analysis; type: functional; in short: as §3
Plasmodium falciparum [23] = experiment: Antimalarial activity against sulfadoxine-pyrimethamine/mefloquine resistant asexual blood stage Plasmodium falciparum CP286 after 72 hrs by SYBR green-based fluorometric analysis; type: functional; conditions: CP286, 72 h; in short: as §3
Plasmodium falciparum [24] = experiment: Antimalarial activity against chloroquine/quinine/sulfadoxine-pyrimethamine/amodiaquine-resistant asexual blood stage Plasmodium falciparum PC26 after 72 hrs by SYBR green-based fluorometric analysis; type: functional; conditions: PC26, 72 h; in short: as §3
Plasmodium falciparum [25] = experiment: Antimalarial activity against Plasmodium falciparum 3D7 assessed as alteration of parasite morphology at 10 times EC50 dosed at ring stage […] by Giemsa staining-based light microscopic analysis; type: functional, organism-based
Plasmodium yoelii [26] = experiment: Antimalarial activity against Plasmodium yoelii YM infected in BALB/c mouse assessed as parasite growth inhibition at 5 mg/kg, sc administered QD for 4 days starting at 2 hrs post infection by Giemsa-staining based microscopic analysis; type: functional; conditions: read-out: GI
In short: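 P. yoelii-infected mice, n=3 per group. Subcutaneous injection once daily for 4 days starting at 2 h post infection. Growth inhibition determined at 24 h post treatment by blood-smear microscopy. Cure time taken as the minimum period to cure all mice in the group.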

Plasmodium falciparum [27] = experiment: Antimalarial activity against chloroquine/quinine/sulfadoxine-pyrimethamine/amodiaquine-resistant asexual blood stage Plasmodium falciparum Dd2 after 72 hrs by SYBR green-based fluorometric analysis; type: functional; conditions: Dd2, 72 h; in short: as §3
HeLa = experiment: Cytotoxicity against human HeLa cells assessed as reduction in cell viability up to 2 uM after 48 hrs by MTT assay; type: cell-based
In short: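 HeLa cell viability measured by MTT assay with compound at concentrations up to 2 µM.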

Plasmodium yoelii [28] = experiment: Antimalarial activity against Plasmodium yoelii YM infected in BALB/c mouse assessed as mouse survival at 30 mg/kg, sc administered QD for 4 days starting at 96 hrs post infection by Giemsa-staining based microscopic analysis; type: functional; in short: as §1
Plasmodium falciparum [29] = experiment: Antimalarial activity against dihydroartemisinin-resistant asexual blood stage Plasmodium falciparum 803 after 72 hrs by SYBR green-based fluorometric analysis; type: functional; conditions: Plasmodium falciparum, 803, 72 h; in short: as §3
Plasmodium falciparum [30] = experiment: Antimalarial activity against dihydroartemisinin-resistant asexual blood stage Plasmodium falciparum 803 assessed as reduction in parasite recrudescence at 10 times EC50 for 72 hrs measured after 28 days post invasion by Giemsa staining-based light microscopic analysis; type: functional; in short: as §7
Plasmodium falciparum [31] = experiment: Antimalarial activity against chloroquine-resistant asexual blood stage Plasmodium falciparum GB4 after 72 hrs by SYBR green-based fluorometric analysis; type: functional; conditions: GB4, 72 h; in short: as §3
Plasmodium falciparum [32] = experiment: Antimalarial activity against mid/late trophozoite stage of Plasmodium falciparum 3D7 assessed as reduction in parasitemia at 10 times EC50 administered at synchronized early ring stages and then removed from culture at 2 hrs intervals after 34 hrs paraiste invasion stage and measured till 40 hrs post invasion by SYBR green-based fluorometric analysis; type: functional; set-up: scale not given: the % may be the effect or the level left
In short: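 Synchronized early-ring P. falciparum 3D7 treated with about 10×EC50 compound. Compound removed at 2 h intervals starting at t=34 h (trophozoite), then parasites returned to compound-free medium. Maturation through a single ~48 h asexual cycle followed.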

Work on `C[C@H]1[C@@H](O)O[C@@H]2O[C@@]3(C)CC[C@H]4[C@H](C)CC[C@@H]1[C@@]24OO3` [ARTENIMOL] yielded a survival at 30 mg/kg (Plasmodium yoelii [1]) of 100%, a Time (Plasmodium yoelii [2]) of 4 days and a Time (Plasmodium yoelii [3]) of 15 days. The inhibition in vivo at 90 mg/kg (Plasmodium yoelii [4]) was 100%, the survival at 10 mg/kg (Plasmodium yoelii [5]) was 100% and the EC50 (Plasmodium falciparum [6]) was 4.32 nM. It also gave an inhibition in vivo at 10 mg/kg (Plasmodium yoelii [7]) of 100%, a survival at 90 mg/kg (Plasmodium yoelii [8]) of 100% and an inhibition in vivo at 30 mg/kg (Plasmodium yoelii [9]) of 100%. The Activity (Plasmodium yoelii [10]) was “Active” and the Time (Plasmodium yoelii [11]) was 4 days.

Compound `Cc1c(-c2ccc(Cc3ccc(SC(F)(F)F)cc3)cc2)[nH]c2cccc(F)c2c1=O` has an EC50 (Plasmodium falciparum [12]) of 4.82 nM, a survival at 5 mg/kg (Plasmodium yoelii [13]) of 0% and a Time (Plasmodium yoelii [14]) of 18 days. The Activity (Plasmodium yoelii [15]) was “inactive”, the EC50 (Plasmodium falciparum [16]) was 7.7 nM and the Activity (Plasmodium falciparum [17]) was “Active”. It also gave a survival at 30 mg/kg (Plasmodium yoelii [1]) of 100%, a Time (Plasmodium yoelii [2]) of 14 days and an EC50 (Plasmodium falciparum [18]) of 5.46 nM. The Activity (Plasmodium yoelii [19]) was “Active”, the inhibition in vivo at 90 mg/kg (Plasmodium yoelii [4]) was 100% and the inhibition in vivo at 30 mg/kg (Plasmodium yoelii [20]) was 77.4%. The Activity (Plasmodium falciparum [21]) was “Active”, the EC50 (Plasmodium falciparum [22]) was 5.26 nM and the EC50 (Plasmodium falciparum [23]) was 6.24 nM. For the same compound, the survival at 10 mg/kg (Plasmodium yoelii [5]) was 0%, the EC50 (Plasmodium falciparum [6]) was 5.69 nM and the EC50 (Plasmodium falciparum [24]) was 4.42 nM. For the same compound, the Activity (Plasmodium falciparum [25]) was “Active”, the inhibition in vivo at 5 mg/kg (Plasmodium yoelii [26]) was 0% and the EC50 (Plasmodium falciparum [27]) was 2.1 nM. The inhibition in vivo at 10 mg/kg (Plasmodium yoelii [7]) was 0%, the Activity (HeLa) was “Non-Toxic” and the survival at 30 mg/kg (Plasmodium yoelii [28]) was 66.7%. For the same compound, the EC50 (Plasmodium falciparum [29]) was 4.66 nM, the survival at 90 mg/kg (Plasmodium yoelii [8]) was 100% and the inhibition in vivo at 30 mg/kg (Plasmodium yoelii [9]) was 99.8%. The Activity (Plasmodium falciparum [30]) was “Active”, the EC50 (Plasmodium falciparum [31]) was 3.17 nM and the Time (Plasmodium yoelii [11]) was 15 days. The Activity (Plasmodium falciparum [32]) was “>=50%”.
